The text below walks through data of BindingDB's records for doi:10.1021/jm960652r (Genentech, 1997).

A word on the IC50: it is the concentration needed to halve the response being measured. The low end stands for inhibition by little substance, the high end for a need for much substance.

Assay [1] has as its target T1, Integrin alpha-IIb/beta-3 (Homo sapiens, UniProt P08514+P05106). The assay is described as follows: Inhibition of thrombin-induced platelet aggregation assay at 20 uM.
For assay [2], the target named is T1, Integrin alpha-IIb/beta-3. The assay can be described thus: Inhibition of 17.5 uM ADP-induced platelet aggregation of human platelet-rich plasma. The procedure, abridged: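 Aggregation of human platelets in platelet-rich plasma. Values are the average of at least 3 determinations.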

T1 sequence (P05106 27-788 limits assumed): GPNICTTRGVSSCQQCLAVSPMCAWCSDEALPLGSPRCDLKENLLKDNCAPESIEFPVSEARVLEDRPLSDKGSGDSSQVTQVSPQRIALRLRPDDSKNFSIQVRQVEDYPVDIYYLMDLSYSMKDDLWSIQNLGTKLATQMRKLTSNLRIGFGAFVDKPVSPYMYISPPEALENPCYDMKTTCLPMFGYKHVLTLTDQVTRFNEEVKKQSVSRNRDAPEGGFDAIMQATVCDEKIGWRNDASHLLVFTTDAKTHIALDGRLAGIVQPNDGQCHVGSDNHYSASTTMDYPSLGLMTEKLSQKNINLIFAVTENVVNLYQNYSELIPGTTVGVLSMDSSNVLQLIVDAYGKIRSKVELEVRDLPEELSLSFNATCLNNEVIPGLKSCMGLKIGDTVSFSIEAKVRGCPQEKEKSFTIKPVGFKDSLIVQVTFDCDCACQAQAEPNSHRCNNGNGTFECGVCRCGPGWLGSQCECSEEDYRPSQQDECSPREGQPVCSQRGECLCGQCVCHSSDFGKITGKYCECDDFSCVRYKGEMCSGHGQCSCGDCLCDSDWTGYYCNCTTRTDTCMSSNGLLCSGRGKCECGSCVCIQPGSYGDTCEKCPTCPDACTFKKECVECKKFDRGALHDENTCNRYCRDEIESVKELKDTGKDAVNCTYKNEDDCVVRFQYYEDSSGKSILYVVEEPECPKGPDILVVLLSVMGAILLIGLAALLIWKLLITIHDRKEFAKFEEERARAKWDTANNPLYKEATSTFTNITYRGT
T1 sequence (P08514 32-887 limits assumed): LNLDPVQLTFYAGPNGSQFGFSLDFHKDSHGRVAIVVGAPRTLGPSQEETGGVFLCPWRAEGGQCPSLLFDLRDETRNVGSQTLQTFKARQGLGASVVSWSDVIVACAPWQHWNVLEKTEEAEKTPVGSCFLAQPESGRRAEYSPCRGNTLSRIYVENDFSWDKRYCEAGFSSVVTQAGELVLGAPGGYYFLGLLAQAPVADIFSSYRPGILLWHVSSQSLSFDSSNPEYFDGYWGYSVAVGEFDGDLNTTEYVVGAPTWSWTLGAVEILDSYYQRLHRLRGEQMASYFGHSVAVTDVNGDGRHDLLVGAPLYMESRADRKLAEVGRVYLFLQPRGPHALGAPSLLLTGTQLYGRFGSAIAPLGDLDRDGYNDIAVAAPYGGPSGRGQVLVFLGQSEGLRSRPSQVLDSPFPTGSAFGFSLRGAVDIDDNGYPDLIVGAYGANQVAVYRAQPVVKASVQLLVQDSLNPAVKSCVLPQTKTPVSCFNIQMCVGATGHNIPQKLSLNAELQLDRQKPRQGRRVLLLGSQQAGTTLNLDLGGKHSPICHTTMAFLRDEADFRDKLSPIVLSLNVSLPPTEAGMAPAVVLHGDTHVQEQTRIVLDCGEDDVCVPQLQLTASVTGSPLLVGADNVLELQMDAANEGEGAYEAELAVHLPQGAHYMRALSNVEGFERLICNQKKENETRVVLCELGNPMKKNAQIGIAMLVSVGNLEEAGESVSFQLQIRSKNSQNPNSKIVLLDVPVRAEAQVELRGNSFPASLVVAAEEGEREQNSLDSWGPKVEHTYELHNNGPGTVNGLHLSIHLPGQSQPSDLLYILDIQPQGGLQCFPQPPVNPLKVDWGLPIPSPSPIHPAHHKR
T1 sequence (P08514 891-1039 limits assumed): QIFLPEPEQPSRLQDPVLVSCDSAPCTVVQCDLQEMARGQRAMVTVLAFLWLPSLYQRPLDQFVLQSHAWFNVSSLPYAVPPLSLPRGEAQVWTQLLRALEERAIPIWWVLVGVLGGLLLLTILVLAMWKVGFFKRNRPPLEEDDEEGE

For the molecule `CN1C(=O)CN(CCC(=O)O)C(=O)c2cc(C#Cc3ccc(C(=N)N)cc3)ccc21` [3-[7-(4-Carbamimidoyl-phenylethynyl)-1-methyl-2,5-dioxo-1,2,3,5-tetrahydro-benzo[e][1,4]diazepin-4-yl]-propionic acid(G6249)], half-maximal inhibition in assay [1] (IC50) was put at 213 nM. This counts as sub-micromolar.
Consider `C[C@H](CC(=O)O)N1CC(=O)N(C(C)(C)C)c2c(Cl)cc(C#Cc3ccc(C(=N)N)cc3)cc2C1=O` [(R)-3-[1-tert-Butyl-7-(4-carbamimidoyl-phenylethynyl)-9-chloro-2,5-dioxo-1,2,3,5-tetrahydro-benzo[e][1,4]diazepin-4-yl]-butyric acid], for which the IC50 in assay [2] is 1300 nM. In other words, the single-digit micromolar range.
Still for that read-out and setting: to `C[C@H](CC(=O)O)N1CC(=O)N(C)c2ccc(C#Cc3ccc(C(=N)N)cc3)cc2C1=O` [(R)-3-[7-(4-Carbamimidoyl-phenylethynyl)-1-methyl-2,5-dioxo-1,2,3,5-tetrahydro-benzo[e][1,4]diazepin-4-yl]-butyric acid] belongs 820 nM; to `C[C@@H](CC(=O)O)N1CC(=O)N(C(C)(C)C)c2ccc(C#Cc3ccc(C(=N)N)cc3)cc2C1=O` [(S)-3-[1-tert-Butyl-7-(4-carbamimidoyl-phenylethynyl)-2,5-dioxo-1,2,3,5-tetrahydro-benzo[e][1,4]diazepin-4-yl]-butyric acid], 92 nM.
For `C[C@@H](CC(=O)O)N1CC(=O)N(C(C)(C)C)c2c(Cl)cc(C#Cc3ccc(C(=N)N)cc3)cc2C1=O` [(S)-3-[1-tert-Butyl-7-(4-carbamimidoyl-phenylethynyl)-9-chloro-2,5-dioxo-1,2,3,5-tetrahydro-benzo[e][1,4]diazepin-4-yl]-butyric acid], the IC50 in assay [1] worked out at 60 nM; in assay [2], 34 nM.
In the same order, the values of `C[C@@H](CC(=O)O)N1CC(=O)N(C)c2ccc(C#Cc3ccc(C(=N)N)cc3)cc2C1=O` [(S)-3-[7-(4-Carbamimidoyl-phenylethynyl)-1-methyl-2,5-dioxo-1,2,3,5-tetrahydro-benzo[e][1,4]diazepin-4-yl]-butyric acid] are 138 nM and 78 nM.
In the same order, the values of `C[C@@H](CC(=O)O)N1CC(=O)N(C)c2c(Cl)cc(C#Cc3ccc(C(=N)N)cc3)cc2C1=O` [(S)-3-[7-(4-Carbamimidoyl-phenylethynyl)-9-chloro-1-methyl-2,5-dioxo-1,2,3,5-tetrahydro-benzo[e][1,4]diazepin-4-yl]-butyric acid] are 313 nM and 159 nM.
